In PMC5987874 (The Journal of General Physiology, 2018):
Changes are numbered by the printed parent chain. Values joined by “and” are separate entries in the source; they are usually repeats but may differ in a detail not shown here. Equal values may be shown once. Read-outs that look alike come from different tables or passages of the source.

Experiments:
Assay in all cases: Whole-cell voltage clamp, Zn^2+ modulation of GAQ gating
Assay type in all cases: cell-based
[1] = biological target: T1, human Hv1 E153A (E^2.53A) (Homo sapiens, UniProt Q96D96, E153A)
T1 sequence (Q96D96 1-273 E153A): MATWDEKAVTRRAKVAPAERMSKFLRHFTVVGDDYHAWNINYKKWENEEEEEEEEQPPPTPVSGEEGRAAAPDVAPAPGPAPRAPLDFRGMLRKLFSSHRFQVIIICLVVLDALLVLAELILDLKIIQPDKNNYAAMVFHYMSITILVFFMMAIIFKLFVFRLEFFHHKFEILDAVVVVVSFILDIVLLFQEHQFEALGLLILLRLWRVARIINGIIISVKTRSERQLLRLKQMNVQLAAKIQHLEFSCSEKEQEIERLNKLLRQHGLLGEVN
Procedure, shortened: (§1)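 Whole-cell patch clamp at ~21°C. Pipette and bath (mM): ~80 TMA-MeSO3, 100 Bis-Tris, 8 HCl, pH 6.5, 310–320 mOsm. ZnCl2 was diluted into bath solution and applied by gravity superfusion, at least 2 min per change. Test step voltage was set per construct from its V0.5. G_STEP = end-of-step current/(V−V_REV). Effect = 1 − G_Zn/G_control, fitted to the Hill equation. IC50 and nH are means ± SEM from separate cells. ΔpIC50 was tested by unpaired t test, P<0.05.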

[2] = biological target: human Hv1 H140A-D185H-H193A-R205H (Homo sapiens, UniProt Q96D96, D185H/H140A/H193A/R205H)
human Hv1 H140A-D185H-H193A-R205H, sequence (Q96D96 whole entry H140A/D185H/H193A/R205H): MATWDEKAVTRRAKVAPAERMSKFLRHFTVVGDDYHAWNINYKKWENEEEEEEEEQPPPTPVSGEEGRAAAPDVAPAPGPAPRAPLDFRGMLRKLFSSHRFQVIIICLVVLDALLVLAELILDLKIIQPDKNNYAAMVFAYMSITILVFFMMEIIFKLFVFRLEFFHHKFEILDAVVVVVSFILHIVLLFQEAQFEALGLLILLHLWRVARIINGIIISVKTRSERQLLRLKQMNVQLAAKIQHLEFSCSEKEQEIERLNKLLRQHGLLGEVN
Procedure, shortened: as §1

[3] = biological target: T2, human Hv1 E119H (E^1.58H) (Homo sapiens, UniProt Q96D96, E119H)
T2 sequence (Q96D96 1-273 E119H): T1 sequence (Q96D96 1-273 E153A) with E119H, A153E
Procedure, shortened: as §1

human Hv1 WT = biological target: T3, human Hv1 WT (Homo sapiens, UniProt Q96D96)
T3 sequence (Q96D96 1-273): T1 sequence (Q96D96 1-273 E153A) with A153E
Procedure, shortened: as §1

human Hv1 E119H-H193A = biological target: T4, human Hv1 E119H-H193A (Homo sapiens, UniProt Q96D96, E119H/H193A)
T4 sequence (Q96D96 1-273 E119H/H193A): T1 sequence (Q96D96 1-273 E153A) with E119H, A153E, H193A
Procedure, shortened: as §1

human Hv1 H140A-H193A = biological target: T5, human Hv1 H140A-H193A (Homo sapiens, UniProt Q96D96, H140A/H193A)
T5 sequence (Q96D96 1-273 H140A/H193A): T1 sequence (Q96D96 1-273 E153A) with H140A, A153E, H193A
Procedure, shortened: as §1

[4] = biological target: T6, human Hv1 D112N (D^1.51N) (Homo sapiens, UniProt Q96D96, D112N)
T6 sequence (Q96D96 1-273 D112N): T1 sequence (Q96D96 1-273 E153A) with D112N, A153E
Procedure, shortened: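 Zn2+ effect was read from tail current, not end-of-step current. Whole-cell recording at ~21°C with pH 6.5 pipette and bath solutions (mM: ~80 TMA-MeSO3, 100 Bis-Tris, 8 HCl). ZnCl2 was diluted in bath solution and gravity-superfused, at least 2 min per change. Concentration–response was fitted to the Hill equation, with IC50 values from separate cells. ΔpIC50 was compared by unpaired Student's t test, P<0.05.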

[5] = VSTEP 100 mV, calculated as log (IC50)

[Cl-].[Cl-].[Zn+2] [Zn^2+, ZnCl2]
Mean ΔpIC50 = (pIC50_1 - pIC50_2) ([1]; E153A vs WT): −1.29
Hill value ([1]; VSTEP 40 mV): 0.87
pIC50 ([1]; VSTEP 40 mV, calculated as log (IC50)): −3.77
IC50 ([1]; read-out: Mean IC50 @ VSTEP, VSTEP 40 mV, pH 6.5, mean of fits in separate cells): 241 µM
Mean ΔpIC50 = (pIC50_1 - pIC50_2) ([2]; H140A-D185H-H193A-R205H vs H140A-D185H-H193A): 0.54
Mean pIC50 ([2]; Table 2 only, calculated as log (IC50)): −3.68
Mean ΔpIC50 = (pIC50_1 - pIC50_2) ([3]; E119H vs WT): 0.8 and 0.77
nH, fit of the mean data to a Hill function ([3]; Fig. 3C): 0.9
Hill value ([3]; VSTEP 100 mV): 1.08
pIC50 [3, 5]: 6.22
IC50 ([3]; read-out: IC50, fit of the mean data to a Hill function, Fig. 3C): 0.6 µM
nH, fit of the mean data to a Hill function (human Hv1 WT; Fig. 2C): 0.8
Hill value (human Hv1 WT; VSTEP 100 mV): 0.81
pIC50 (human Hv1 WT; [5]): 5.44
Mean ΔpIC50 = (pIC50_1 - pIC50_2) (human Hv1 E119H-H193A; E119H-H193A vs H193A): 1.38
nH, fit of the mean data to a Hill function (human Hv1 E119H-H193A; Fig. 4A): 0.7
Hill value (human Hv1 E119H-H193A; VSTEP 100 mV): 0.86
pIC50 (human Hv1 E119H-H193A; [5]): 5.45
IC50 (human Hv1 E119H-H193A; read-out: IC50, fit of the mean data to a Hill function, Fig. 4A): 4.2 µM
nH, fit of the mean data to a Hill function (human Hv1 H140A-H193A; Fig. 2C): 1.5
Mean ΔpIC50 = (pIC50_1 - pIC50_2) (human Hv1 H140A-H193A; H140A-H193A vs H140A): −1.65
Mean ΔpIC50 = (pIC50_1 - pIC50_2) (human Hv1 H140A-H193A; H140A-H193A vs H193A): −1.30
Mean ΔpIC50 = (pIC50_1 - pIC50_2) (human Hv1 H140A-H193A; H140A-H193A vs WT): −2.68
Hill value (human Hv1 H140A-H193A; VSTEP 100 mV): 1.57
IC50 (human Hv1 H140A-H193A; VSTEP 100 mV): 1700 ± 300 µM
pIC50 (human Hv1 H140A-H193A; [5]): −2.76
IC50 (human Hv1 H140A-H193A; read-out: IC50, fit of the mean data to a Hill function, Fig. 2C): 1740 µM
Mean ΔpIC50 = (pIC50_1 - pIC50_2) ([4]; D112N vs WT): −0.03
Hill value ([4]; VSTEP 140 mV, determined from tail current): 0.76
pIC50 ([4]; VSTEP 140 mV, determined from tail current, calculated as log (IC50)): 5.03
IC50 ([4]; read-out: Mean IC50 @ VSTEP, VSTEP 140 mV, pH 6.5, determined from tail current): 9.5 µM
